# Data as given in ChEMBL document CHEMBL1122079, “Tryptophan analogues. 1. Synthesis and antihypertensive activity of positional isomers” (1982).
# Key:
# Rattus norvegicus [1] = experiment: Antihypertensive activity in renal hypertensive rats 2 hr after oral administration (10 mg/Kg); type: functional
# Method in brief: (§1)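 Renal hypertensive rats (5 or 10 per group), 10 mg/kg given orally. Systolic pressure measured indirectly by tail occluding cuff with pulse sensor, once before dosing as control and again at 1, 2, 4, 6 and 8 h. Values are changes in mean systolic pressure from control (mmHg). Significance of control vs posttreatment assessed by Wilcoxon's signed rank test (p < 0.05).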
# Rattus norvegicus [2] = experiment: Antihypertensive activity in renal hypertensive rats 1 hr after oral administration (10 mg/Kg); type: functional; method in brief: as §1
# Rattus norvegicus [3] = experiment: Antihypertensive activity in renal hypertensive rats 8 hr after oral administration (10 mg/Kg); type: functional; method in brief: as §1
# Felis catus [4] = experiment: Change in blood pressure in normotensive anesthetized cat.; type: functional
# Method in brief: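 Normotensive cats of either sex (2-4 kg) anesthetized with α-chloralose (80 mg/kg iv). Trachea, femoral artery and jugular vein cannulated. Compound given iv at 10 mg/kg, with 1 mg/kg iv used in one case. Mean blood pressure recorded by pressure transducer before and 30 min after dosing, reported as decrease in mmHg.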
# Rattus norvegicus [5] = experiment: Antihypertensive activity in renal hypertensive rats 6 hr after oral administration (10 mg/Kg); type: functional; method in brief: as §1
# Rattus norvegicus [6] = experiment: Antihypertensive activity in renal hypertensive rats 4 hr after oral administration (10 mg/Kg); type: functional; method in brief: as §1
# Felis catus [7] = experiment: Control blood pressure in normotensive anesthetized cat at dose 10 mg/Kg iv
Compound,BP (Rattus norvegicus [1]) [mmHg],BP (Rattus norvegicus [2]) [mmHg],BP (Rattus norvegicus [3]) [mmHg],BP (Felis catus [4]) [mmHg],BP (Rattus norvegicus [5]) [mmHg],BP (Rattus norvegicus [6]) [mmHg],control BP (Felis catus [7]) [mmHg]
COC(=O)CC(CN)c1c[nH]c2ccc(OC)cc12 (stereo not drawn),-15,-14,-12,-25,-13,-6,166
COC(=O)C(N)Cc1c[nH]c2ccc(OC)cc12 (stereo not drawn),4,-7,-1,-12,4,-8,136
COC(=O)CC(CN)c1c[nH]c2cc(Cl)ccc12 (stereo not drawn),-4,2,-6,-10,-11,-3,158
CCOC(=O)C(CN)c1c[nH]c2ccc(OC)cc12.Cl (stereo not drawn),-4,-5,-3,0,-2,4,160
NC(Cc1c[nH]c2ccc(O)cc12)C(=O)O (stereo not drawn),-5,-9,-1,-24,6,0,162
COC(=O)C(CN)c1cn(C)c2ccc(OC)cc12.Cl (stereo not drawn),-6,-5,7,20,1,3,165
NCC(C(=O)O)c1c[nH]c2ccccc12 (stereo not drawn),-8,-6,-8,-10,-13,-10,153
NCC(CC(=O)O)c1c[nH]c2cc(Cl)ccc12 (stereo not drawn),5,2,-2,5,-9,-9,160
CCOC(=O)CC(c1nnn[nH]1)c1c[nH]c2cc(Cl)ccc12 (stereo not drawn),2,-5,-11,-20,-17,-4,175
COc1ccc2[nH]cc(C(CN)c3nnn[nH]3)c2c1 (stereo not drawn),5,-2,13,-4,3,-2,167
COC(=O)C(CN)c1c[nH]c2ccc(OC)cc12.Cl (stereo not drawn) [INDORENATE HYDROCHLORIDE],-71,-85,2,-82,-10,-38,162
COC(=O)C(CN)c1c[nH]c2cc(Cl)ccc12.Cl (stereo not drawn),-23,-14,-7,-7,-15,-17,140
CCOC(=O)NCC(c1nnn[nH]1)c1c[nH]c2ccccc12 (stereo not drawn),-6,-10,-15,5,-17,-24,155
N[C@@H](Cc1c[nH]c2ccccc12)C(=O)O [TRYPTOPHAN],-9,-12,0,-22,-4,-15,165
